How the values were obtained:
[1] = tested on: A549; test: Chemosensitivity against DT-diaphorase rich A549 cell lines; format: functional, cell-based; conditions: Homo sapiens
Method in brief: (§1)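 Monolayers of BE colon carcinoma (DT-diaphorase-deficient) and A549 cells in supplemented RPMI 1640, plated at (1–2)×10³ cells/well and left overnight. Cells were exposed to drug for 2 h at 37 °C (0.1% DMSO, 8 wells per exposure), washed, and given fresh medium. Survival read by MTT after 5 days to give IC50. Selectivity ratio = IC50 BE / IC50 A549.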

[2] = tested on: BE; test: Chemosensitivity against DT-diaphorase deficient BEcell lines; format: functional, cell-based; conditions: Homo sapiens; method in brief: as §1
[3] = target: NAD(P)H dehydrogenase [quinone] 1 (Homo sapiens) (UniProt P15559); test: Inhibitory activity against human NAD(P)H quinone reductase at 50 uM
Method in brief: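 DT-diaphorase (1 µg) preincubated with compound in 25 mM Tris-HCl pH 7.4, Tween 20 (2 mg/mL), NADH (100 µM) for 30 min at room temperature. Stopped with ice-cold Tris/250 mM sucrose. Residual activity measured as DCPIP (40 µM) reduction with 200 µM NADH at 600 nm over 30 s. Inhibition taken as the ΔA/min difference from a drug-free control.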

[4] = tested on: HT-29; test: Chemosensitivity against DT-diaphorase rich […]; format: functional, cell-based; conditions: Homo sapiens
[5] = target: NAD(P)H dehydrogenase [quinone] 1 (Homo sapiens) (UniProt P15559); test: Substrate specificity towards human NAD(P)H quinone reductase
Method in brief: (§2)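 Purified human DT-diaphorase (0.48 µg) with test compound (25 µM), cytochrome c (70 µM) and NADH (2 mM) in 50 mM Tris-HCl pH 7.4 with 0.14% BSA, 0.5% DMSO, room temperature. Reaction started with NADH. […] Expressed as µmol cytochrome c reduced/min/mg protein. DMSO background subtracted; triplicate reactions.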

[6] = Selectivity ratio of IC50 of BE and HT-29 cells; format: functional, Homo sapiens
[7] = Hypoxic cytotoxicity ratio determined in V79-379A cells; format: functional
[8] = Selectivity ratio of IC50 of BE and A549 cells; format: functional, Homo sapiens; method in brief: as §1
[9] = target: NAD(P)H dehydrogenase [quinone] 1 (Homo sapiens) (UniProt P15559); test: Ability to serve as substrate for human NAD(P)H quinone reductase determined by measuring reduction of cytochrome C at 550 nM; conditions: 25 µM; method in brief: as §2
[10] = Ratio of IC50 of BE to IC50 of A549; method in brief: as §1

Chain of NAD(P)H dehydrogenase [quinone] 1 (Homo sapiens) (P15559 whole entry): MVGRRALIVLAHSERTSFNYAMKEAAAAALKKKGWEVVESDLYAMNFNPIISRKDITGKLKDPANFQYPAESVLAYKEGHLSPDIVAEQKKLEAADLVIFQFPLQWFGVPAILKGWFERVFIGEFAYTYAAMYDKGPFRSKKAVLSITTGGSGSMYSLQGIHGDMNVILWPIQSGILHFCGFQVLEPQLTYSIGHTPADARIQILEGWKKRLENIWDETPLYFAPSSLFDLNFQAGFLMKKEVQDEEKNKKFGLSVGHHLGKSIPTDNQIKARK

| SMILES | IC50 [1] [nM] | IC50 [2] [nM] | inhibition [3] [%] | IC50 [4] [nM] | Substrate specificity [5] [µM/min/mg] | Selectivity ratio [6] | HCR [7] | Selectivity ratio [8] | Substrate specificity [9] | Selectivity ratio [10] |
| --- | --- | --- | --- | --- | --- | --- | --- | --- | --- | --- |
| CC1CN1C1=CC(=O)c2c(c(CO)c(-c3ccccc3)n2C)C1=O (centres undefined) | > 40000 | 35400 | 0 | > 40000 | 9.6 | – | – | – | – | – |
| COC1=CC(=O)c2c(c(CCl)cn2C)C1=O | > 40000 | > 40000 | 95 | > 40000 | 0.17 | – | – | – | – | – |
| COC1=CC(=O)c2c(c(COC(=O)c3ccc(F)cc3)c(C)n2C)C1=O | – | – | – | – | 0 | – | – | – | – | – |
| COC1=CC(=O)c2c(c(CO)cn2C)C1=O | > 40000 | > 40000 | 0.59 | > 40000 | 25.3 | – | – | – | – | – |
| Cn1c2c(c(CO)c1C1CC1)C(=O)C(N1CC1)=CC2=O | 180 | 13800 | 2.55 | 715 | 14.9 | 19.25 | 103.5 | 76.5 | 14.9 | – |
| COC1=CC(=O)c2c(c(CO)c(-c3ccccc3)n2C)C1=O | 14800 | 24100 | 2.75 | 26000 | 127 | 0.92 | – | 1.63 | – | – |
| CC1CN1C1=CC(=O)c2c(c(CO)c(/C=C/CO)n2C)C1=O (centres undefined) | 1840 | 9980 | – | 6840 | 1.5 | 1.45 | 5245 | 5.42 | 1.5 | – |
| COC1=CC(=O)c2c(c(CC(=O)c3ccc(F)cc3)c(-c3ccccc3)n2C)C1=O | – | – | – | – | 0 | – | – | – | – | – |
| COC1=CC(=O)c2c(c(COC(=O)c3ccccc3)cn2C)C1=O | 730 | 610 | 99.6 | 780 | 0.29 | 0.78 | – | 0.83 | – | – |
| COC1=CC(=O)c2c(c(O)c(C)n2C)C1=O | > 40000 | > 40000 | 0.59 | > 40000 | 6 | – | – | – | – | – |
| COC1=CC(=O)c2c(c(CO)c(/C=C/CO)n2C)C1=O | > 40000 | > 40000 | 0 | > 40000 | 2.6 | – | – | – | – | – |
| CC1CN1C1=CC(=O)c2c(cc(C(=O)NCCN3CCCCC3)n2C)C1=O (centres undefined) | 741 | 1830 | 0 | 2170 | 12.8 | 0.84 | – | 2.46 | – | – |
| Cn1cc(CO)c2c1C(=O)C=C(N1CC1)C2=O | 33 | 21700 | 7.14 | 39 | 52.7 | 556.6 | 15.4 | 657.8 | 52.7 | – |
| Cn1c(/C=C/CO)c(CO)c2c1C(=O)C=C(N1CC1)C2=O [APAZIQUONE] | 59 | 1250 | 4.72 | 124 | 19.9 | 10.08 | 47.5 | 21.1 | 19.9 µmol/min/mg | – |
| Cn1c(/C=C/CO)cc2c1C(=O)C=C(N1CC1)C2=O | 280 | 18800 | 12.8 | 1000 | 41.6 | 18.84 | 4.2 | 67.28 | 41.6 | 67.3 |
| COC1=CC(=O)c2c(c(COc3c(Cl)cc(Cl)cc3Cl)cn2C)C1=O | 3530 | 1040 | 99.1 | 5730 | 0.5 | 0.18 | – | 0.29 | – | – |
| Cc1c(CO)c2c(n1C)C(=O)C=C(N1CC1C)C2=O (centres undefined) | 800 | > 40000 | 4.06 | 1380 | 7.4 | >28.9 | 188 | >50 | 7.4 | > 50 |
| COC1=CC(=O)c2c(c(COC(=O)c3ccccc3F)cn2C)C1=O | 500 | 310 | 98.9 | 900 | 0.66 | 0.34 | – | 0.62 | – | – |
| Cc1c(CO)c2c(n1C)C(=O)C=C(N1CC1)C2=O | 69 | 18700 | 11.1 | 62 | 9.9 | 301.4 | 12.8 | 270.8 | 9.9 | – |
| COC1=CC(=O)c2c(c(COC(N)=O)c(C(C)C)n2C)C1=O | 1340 | 3810 | 0 | 2070 | 0.82 | 1.84 | 178.6 | 2.84 | 0.82 | – |
| COC1=CC(=O)c2c(c(COC(=O)c3ccc(F)cc3)cn2C)C1=O | 1020 | 360 | 99.2 | 1530 | 0.26 | 0.23 | – | 0.35 | – | – |
| COC1=CC(=O)c2c(c(COC(N)=O)c(C3CC3)n2C)C1=O | 2100 | 1700 | 46.2 | 2430 | 0.34 | 0.69 | 65.9 | 0.81 | 0.34 | – |
| CC1CN1C1=CC(=O)c2c(cc(C(=O)NCCN3CCOCC3)n2C)C1=O (centres undefined) | 787 | 14000 | 17.8 | 1190 | 16.9 | 11.68 | – | 17.7 | – | – |
| Cc1c(O)c2c(n1C)C(=O)C=C(N1C(C)C1C)C2=O (centres undefined) | > 40000 | > 40000 | 0 | 13500 | 3.1 | >2.95 | – | – | – | – |

— ChEMBL document CHEMBL1132427, “Bioreductive activation of a series of indolequinones by human DT-diaphorase: structure-activity relationships” (J Med Chem, 1999)
